Measurements taken from ChEMBL document CHEMBL1126204, “Nucleic acid related compounds. 74. Synthesis and biological activity of 2'(and 3')-deoxy-2'(and 3')-methylenenucleoside analogues that function as mechanism-based inhibitors of S-adenosyl-L-homocysteine hydrolase and/or ribonucleotide reductase” (J Med Chem, 1992).

How the values were obtained:
L1210 [1] = assay: In vitro inhibition of L1210 (murine leukemia) cell proliferation.; type: functional, cell-based; details: Mus musculus
Procedure, shortened: (§1)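 Murine FM3A or L1210 cells in Eagle's MEM with 10% inactivated FCS, 2 mM L-glutamine and 0.075% NaHCO₃, seeded at 5 × 10⁵ cells/mL with compound (0.001–500 µM). After 2 days at 37 °C in humidified CO₂, viable cells were counted with a Coulter counter. IC₅₀ = 50% fewer viable cells; mean of 2–4 experiments.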

MT4 = assay: In vitro inhibition of MT-4 (Human T-lymphocyte) cell proliferation.; type: functional, cell-based
Procedure, shortened: (§2)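 Human Molt/4F, MT-4, and Raji cells (wild-type, TK⁻ or dCK⁻) in RPMI-1640 with 10% inactivated FCS, 2 mM L-glutamine and 0.075% NaHCO₃, seeded at 7.5 × 10⁵ cells/mL with compound (0.001–500 µM). Incubated 3 days at 37 °C in humidified CO₂; viable cells counted by Coulter counter. IC₅₀ = 50% reduction in viable cells; means of 2–4 independent experiments.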

[2] = In vitro inhibition of Molt/4f (Human T-lymphoblast) cell proliferation.; type: functional; procedure, shortened: as §2
[3] = In vitro inhibition of FM3A (murine carcinoma) cell proliferation.; type: functional; details: Mus musculus; procedure, shortened: as §1
Homo sapiens [4] = species: Homo sapiens; assay: (§3) Concentration required to inhibit the proliferation of human T-lymphocyte CEM/o cells by 50%; type: functional
Procedure, shortened: (§4)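 Wild-type CEM and kinase-deficient sublines (AK⁻, dCK⁻, AK⁻/dCK⁻) grown in RPMI-1640 with 10% inactivated FCS, 2 mM L-glutamine and 0.075% NaHCO₃. Cells were exposed to compound at 0.001–500 µM for 3 days at 37 °C in humidified CO₂. Viable cells counted by Coulter counter; IC₅₀ = 50% reduction in viable cells. Mean of 2–4 independent experiments.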

Raji [5] = assay: Inhibition of human tumor B-lymphoblast Raji/dCK-(dcyd kinase deficient) cell proliferation; type: functional, cell-based; procedure, shortened: as §2
Raji [6] = assay: Inhibition of human tumor B-lymphoblast Raji/O cell proliferation; type: functional, cell-based; procedure, shortened: as §2
Raji [7] = assay: Inhibition of human tumor B-lymphoblast Raji/TK-(thymidine kinase deficient) cell proliferation; type: functional, cell-based; procedure, shortened: as §2
Homo sapiens [8] = species: Homo sapiens; assay: Concentration required to inhibit the proliferation of human T-lymphocyte CEM/dCK-(dcyd kinase deficient) cells by 50%; type: functional; procedure, shortened: as §4
[9] = Concentration required to inhibit the proliferation of human T-lymphocyte CEM/dCK-(dCyd kinase deficient) cells by 50%; type: functional; procedure, shortened: as §4
L1210 [10] = assay: Antitumor activity in mice bearing L1210 murine leukemia cell line at a dose of 12.5 mg/kg/day.; type: functional, Mus musculus
Procedure, shortened: (§5)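 DBA/2 mice (20 g) inoculated ip with 10⁶ L1210 leukemia cells; test agent given ip once daily for 5 successive days beginning 1 day after inoculation, dissolved in Eagle's MEM containing 2.5% Tween (250 μL injection). Untreated tumor-bearing controls; read-out mean survival time in days, 7–15 mice per group.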

[11] = Concentration required to inhibit the proliferation of human T-lymphocyte CEM cells by 50% in presence exogenous necleoside Ado+dCyd (100 uM).; type: functional, cell-based; details: CCRF-CEM, in the assay text read “1000 uM” for “100 uM”
Procedure, shortened: (§6)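 CEM human T-lymphocytes in RPMI-1640 with 10% inactivated FCS, 2 mM L-glutamine and 0.075% NaHCO₃. Test compound (0.001–500 µM) was co-added with the stated subtoxic exogenous nucleoside(s). Incubated 3 days at 37 °C in humidified CO₂, then viable cells counted by Coulter counter. IC₅₀ is the level giving 50% fewer viable cells; means of 2–4 independent experiments.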

[12] = Concentration required to inhibit the proliferation of human T-lymphocyte CEM cells by 50% in presence exogenous necleoside Ado (100 uM).; type: functional, cell-based; details: CCRF-CEM, in the assay text read “1000 uM” for “100 uM”; procedure, shortened: as §6
CCRF-CEM = assay: as §3; type: functional, cell-based; procedure, shortened: as §4
L1210 [13] = assay: Concentration required to inhibit the proliferation of L1210 murine leukemia cell line by 50% in presence exogenous necleoside dCyd (100 uM).; type: functional, cell-based; details: Mus musculus, in the assay text read “1000 uM” for “100 uM”
Procedure, shortened: (§7)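 L1210 murine leukemia cells in Eagle's MEM with 10% inactivated fetal calf serum, 2 mM L-glutamine and 0.075% NaHCO₃. 5 × 10⁵ cells/mL were exposed to test compound (0.001–500 µM) together with the stated exogenous nucleoside at subtoxic level. Incubated 2 days at 37 °C in humidified CO₂. Viable cells were counted by Coulter counter. IC₅₀ = 50% reduction in viable cell number; mean of 2–4 independent experiments.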

[14] = Concentration required to inhibit the proliferation of human T-lymphocyte CEM cells by 50% in presence exogenous necleoside dCyd (100 uM).; type: functional, cell-based; details: CCRF-CEM, in the assay text read “1000 uM” for “100 uM”; procedure, shortened: as §6
L1210 [15] = assay: Concentration required to inhibit the proliferation of L1210 murine leukemia cell line by 50% in presence exogenous necleoside Guo (50 uM).; type: functional, cell-based; details: Mus musculus; procedure, shortened: as §7
L1210 [16] = assay: Antitumor activity in mice bearing L1210 murine leukemia cell line at a dose of 50 mg/kg/day.; type: functional, Mus musculus; procedure, shortened: as §5
[17] = Concentration required to inhibit the proliferation of human T-lymphocyte CEM/AK-/dCK-(Ado and dCyd kinase deficient) cells by 50%; type: functional; procedure, shortened: as §4
L1210 [18] = assay: Antitumor activity in mice bearing L1210 murine leukemia cell line at a dose of 100 mg/kg/day.; type: functional, Mus musculus; procedure, shortened: as §5
L1210 [19] = assay: Concentration required to inhibit the proliferation of L1210 murine leukemia cell line by 50% in presence exogenous necleoside Ado (100 uM).; type: functional, cell-based; details: Mus musculus, in the assay text read “1000 uM” for “100 uM”; procedure, shortened: as §7
[20] = Concentration required to inhibit the proliferation of human T-lymphocyte CEM/AK-(Ado kinase deficient) cells by 50%; type: functional; procedure, shortened: as §4
L1210 [21] = assay: Concentration required to inhibit the proliferation of L1210 murine leukemia cell line by 50% in presence exogenous necleosides dCyd+Ado (100 uM).; type: functional, cell-based; details: Mus musculus, in the assay text read “1000 uM” for “100 uM”; procedure, shortened: as §7
L1210 [22] = assay: Antitumor activity in mice bearing L1210 murine leukemia cell line at a dose of 25 mg/kg/day.; type: functional, Mus musculus; procedure, shortened: as §5
L1210 [23] = assay: Concentration required to inhibit the proliferation of L1210 murine leukemia cell line by 50% in presence of exogenous nucleoside (d)Thd (5 ug/mL).; type: functional, cell-based; details: Mus musculus; procedure, shortened: as §7
L1210 [24] = assay: Concentration required to inhibit the proliferation of L1210 murine leukemia cell line by 50% in presence of exogenous nucleoside dUrd (125 ug/mL).; type: functional, cell-based; details: Mus musculus; procedure, shortened: as §7
L1210 [25] = assay: Concentration required to inhibit the proliferation of L1210 murine leukemia cell line by 50% in presence of exogenous nucleoside dCyd (500 ug/mL).; type: functional, cell-based; details: Mus musculus; procedure, shortened: as §7

With `C=C1[C@@H](O)[C@H](n2cnc3c(N)ncnc32)O[C@@H]1CO` the IC50 (L1210 [1]) was 228 µM, the IC50 (MT4) was 43 µM and the IC50 [2] was > 500 µM. For the same molecule, the IC50 [3] was 466 µM.
In the case of `C=C1[C@@H](O)[C@H](n2ccc(N)nc2=O)O[C@@H]1CO`, the IC50 (L1210 [1]) is reported as 378 µM, the IC50 (Homo sapiens [4]) is reported as 63 µM and the IC50 (Raji [5]) is reported as > 500 µM. The IC50 (Raji [6]) was 33 µM, the IC50 (MT4) was 121 µM and the IC50 (Raji [7]) was 52 µM. For the same molecule, the IC50 [2] was 172 µM, the IC50 [3] was > 500 µM and the IC50 (Homo sapiens [8]) was > 500 µM.
For `C=C1[C@@H](O)[C@H](n2cnc3c(OC)nc(N)nc32)O[C@@H]1CO`, the IC50 (L1210 [1]) was 446 µM, the IC50 (MT4) was > 500 µM and the IC50 [2] was > 500 µM. It also gave an IC50 [3] of 439 µM.
Work on `C=C1[C@H](n2cnc3c(O)nc(N)nc32)O[C@H](CO)[C@H]1O` yielded an IC50 [9] of 221 µM, a Mean survival time (L1210 [10]) of 7.5 days and an IC50 (L1210 [1]) of 8.5 µM. It also gave an IC50 [11] of 136 µM, an IC50 [12] of 25 µM and an IC50 (CCRF-CEM) of 9.4 µM. It also gave an IC50 (L1210 [13]) of 17 µM, an IC50 [14] of 136 µM and an IC50 (L1210 [15]) of 51 µM. For the same molecule, the Mean survival time (L1210 [16]) was 5.3 days, the IC50 [17] was 201 µM and the Mean survival time (L1210 [18]) was 2 days. It also gave an IC50 (MT4) of 150 µM, an IC50 [2] of 22 µM and an IC50 [3] of 102 µM. The IC50 (L1210 [19]) was 55 µM, the IC50 [20] was 36 µM and the IC50 (L1210 [21]) was 75 µM. For the same molecule, the Mean survival time (L1210 [22]) was 7.5 days.
Work on `C=C1[C@H](n2cnc3c(Cl)nc(N)nc32)O[C@H](CO)[C@H]1O` yielded an IC50 (L1210 [1]) of 10 µM, an IC50 (MT4) of 176 µM and an IC50 [2] of 22 µM. It also gave an IC50 [3] of 50 µM.
In the case of `C=C1[C@@H](O)[C@H](n2cnc3c(N(C)C)nc(N)nc32)O[C@@H]1CO`, the IC50 (L1210 [1]) is reported as > 500 µM, the IC50 (MT4) is reported as > 500 µM and the IC50 [2] is reported as > 500 µM. The IC50 [3] was > 500 µM.
In the case of `C=C1[C@H](n2cnc3c(SC)nc(N)nc32)O[C@H](CO)[C@H]1O`, the IC50 (L1210 [1]) is reported as > 500 µM, the IC50 (MT4) is reported as > 500 µM and the IC50 [2] is reported as > 500 µM. The IC50 [3] was > 500 µM.
In the case of `C=C1C(n2ccc(N)nc2=O)O[C@H](CO)[C@@H]1O` (some centres undefined), the IC50 (L1210 [1]) is reported as 2 µM, the IC50 (Homo sapiens [4]) is reported as 0.046 µM and the IC50 (L1210 [23]) is reported as 1.18 µM. For the same molecule, the IC50 (L1210 [24]) was 1.47 µM, the IC50 (Raji [5]) was 31 µM and the Mean survival time (L1210 [16]) was 12 days. For the same molecule, the IC50 (Raji [6]) was 0.025 µM, the Mean survival time (L1210 [18]) was 15.6 days and the IC50 (MT4) was 0.19 µM. For the same molecule, the IC50 (Raji [7]) was 0.035 µM, the IC50 [2] was 0.11 µM and the IC50 (L1210 [25]) was 475 µM. It also gave an IC50 [3] of 11 µM and an IC50 (Homo sapiens [8]) of 60 µM.
For `C=C1[C@H](n2ccc(=O)[nH]c2=O)O[C@H](CO)[C@H]1O`, the IC50 (L1210 [1]) was > 500 µM, the IC50 (MT4) was > 500 µM and the IC50 [2] was > 500 µM. The IC50 [3] was > 500 µM.
With `C=C1[C@@H](O)[C@H](n2cnc3c(Cl)nc(N)nc32)O[C@@H]1CO` the IC50 (L1210 [1]) was 441 µM, the IC50 (MT4) was > 500 µM and the IC50 [2] was > 500 µM. For the same molecule, the IC50 [3] was 469 µM.
`C=C1[C@@H](O)[C@H](n2cnc3c(S)nc(N)nc32)O[C@@H]1CO` gave an IC50 (L1210 [1]) of 207 µM, an IC50 (MT4) of 12 µM and an IC50 [2] of 276 µM. It also gave an IC50 [3] of 495 µM.
